In ChEMBL document CHEMBL1152543, “Novel semisynthetic derivatives of betulin and betulinic acid with cytotoxic activity” (Bioorg Med Chem, 2009):
Calls of active or inactive are those of the source. The calls are words filed in the database; no cut-off is given here.

Experiments:
Format in all cases: functional, cell-based
[1] = tested on: Jurkat; assay: Cytotoxicity against human Jurkat cells after 72 hrs by XTT assay
Procedure, shortened: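 Jurkat cells (RPMI 1640, 10% FBS, 2 mM glutamine) in exponential growth plated at 5.5×10^3 cells/well and treated in triplicate with a concentration range or DMSO vehicle for 72 h. XTT labeling mix added, 4 h, absorbance at 450 nm. IC50 vs untreated by non-linear regression; mean ± SD of ≥3 experiments.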

[2] = tested on: HeLa; assay: Cytotoxicity against human HeLa cells after 72 hrs by MTT assay
Procedure, shortened: (§1)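 MTT dose–response: exponentially growing HeLa (1×10^3 cells/well) or HepG2 (8×10^3 cells/well, DMEM + 10% FBS, 1 mM pyruvate) seeded, left 24 h, then given a compound range in DMSO (final <0.1%) for 72 h. MTT 0.5 mg/ml for 1 h, formazan dissolved in DMSO, read at 550 nm. IC50 vs untreated by non-linear regression, mean ± SD of at least three experiments.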

[3] = tested on: HepG2; assay: Cytotoxicity against human HepG2 cells after 72 hrs by MTT assay; settings: HepG2, 72 h; procedure, shortened: as §1
[4] = tested on: SH-SY5Y; assay: Cytotoxicity against human SH-SY5Y cells at 20 uM after 72 hrs by XTT assay
Procedure, shortened: (§2)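 XTT screen at a single concentration: cells seeded at 1×10^3–30×10^3 cells/well depending on cell type, exposed to 20 μM for 72 h at 37 °C, 5% CO2, then read by XTT. Triplicate wells, three independent repeats; output is % proliferation relative to control.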

[5] = tested on: HT-29; assay: Cytotoxicity against human HT-29 cells at 20 uM after 72 hrs by MTT assay
Procedure, shortened: (§3)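 Single-concentration screen: compound at 20 μM applied to cells plated at 1×10^3–30×10^3 cells/well (density set by cell type), 72 h at 37 °C, 5% CO2. Viability read by MTT, triplicate wells, experiment repeated three times; result given as % proliferation versus control.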

[6] = tested on: MIA PaCa-2; assay: Cytotoxicity against human MIAPaCa2 cells at 20 uM after 72 hrs by MTT assay; procedure, shortened: as §3
[7] = tested on: HepG2; assay: Cytotoxicity against human HepG2 cells at 20 uM after 72 hrs by MTT assay; procedure, shortened: as §3
[8] = tested on: HeLa; assay: Cytotoxicity against human HeLa cells at 20 uM after 72 hrs by MTT assay; procedure, shortened: as §3
[9] = tested on: Jurkat; assay: Cytotoxicity against human Jurkat cells at 20 uM after 72 hrs by XTT assay; procedure, shortened: as §2
[10] = tested on: A-375; assay: Cytotoxicity against human A375 cells at 20 uM after 72 hrs by MTT assay; procedure, shortened: as §3
[11] = tested on: MCF7; assay: Cytotoxicity against human MCF7 cells at 20 uM after 72 hrs by MTT assay; procedure, shortened: as §3

SMILES	IC50 [1] [µM]	IC50 [2] [µM]	IC50 [3] [µM]	Activity [4]	Activity [5]	Activity [6]	Activity [7]	Activity [8]	Activity [9]	Activity [10]	Activity [11]
C=C(C)[C@@H]1CC[C@]2(COC(=O)n3ccnc3)CC[C@]3(C)[C@H](CC[C@@H]4[C@@]5(C)CC[C@H](OC(=O)n6ccnc6)C(C)(C)[C@@H]5CC[C@]43C)[C@@H]12	> 30	> 30	> 30								
C=C(COC)[C@@H]1CC[C@]2(COC(=O)n3ccnc3)CC[C@]3(C)[C@H](CC[C@@H]4[C@@]5(C)CC[C@H](OC(=O)n6ccnc6)C(C)(C)[C@@H]5CC[C@]43C)[C@@H]12	16.2	> 30	19.6								
C=C(C)[C@@H]1CC[C@]2(C(=O)OC)CC[C@]3(C)[C@H](CC[C@@H]4[C@@]5(C)CC[C@H](OC(=O)n6ccnc6)C(C)(C)[C@@H]5CC[C@]43C)[C@@H]12	9.9	8.2	4.3								
C=C(C)[C@@H]1CC[C@]2(C(=O)n3ccnc3)CC[C@]3(C)[C@H](CC[C@@H]4[C@@]5(C)C=C(O)C(=O)C(C)(C)[C@@H]5CC[C@]43C)[C@@H]12	7	4.6	6.5	Active	Active	Active	Active	Active	Active	Active	Active
C=C(C)[C@@H]1CC[C@]2(C(=O)O)CC[C@]3(C)[C@H](CC[C@@H]4[C@@]5(C)CC[C@H](O)C(C)(C)[C@@H]5CC[C@]43C)[C@@H]12 [BETULINIC ACID]	26.9	26	36.4	Active	Active	Active	Active	Active	Active	Active	Active
C=C(C)[C@@H]1CC[C@]2(C(=O)n3ccnc3)CC[C@]3(C)[C@H](CC[C@@H]4[C@@]5(C)CC[C@H](OC(=O)n6ccnc6)C(C)(C)[C@@H]5CC[C@]43C)[C@@H]12	6	8.2	2.9								
C=C(C)[C@@H]1CC[C@]2(CO)CC[C@]3(C)[C@H](CC[C@@H]4[C@@]5(C)CC[C@H](OC(=O)n6ccnc6)C(C)(C)[C@@H]5CC[C@]43C)[C@@H]12	11.1	3	2								
C[C@@H](C=O)[C@@H]1CC[C@]2(COC(=O)n3ccnc3)CC[C@]3(C)[C@H](CC[C@@H]4[C@@]5(C)CC[C@H](OC(=O)n6ccnc6)C(C)(C)[C@@H]5CC[C@]43C)[C@@H]12	20.2	19.2	26.1								
C=C(C)[C@@H]1CC[C@]2(C(=O)n3ccnc3)CC[C@]3(C)[C@H](CC[C@@H]4[C@@]5(C)CCC(=O)C(C)(C)[C@@H]5CC[C@]43C)[C@@H]12	1.4	2	0.8								
C=C(C)[C@@H]1CC[C@]2(COC(=O)n3ccnc3)CC[C@]3(C)[C@H](CC[C@@H]4[C@@]5(C)CC[C@H](O)C(C)(C)[C@@H]5CC[C@]43C)[C@@H]12	16.3	7.6	4.2	Active	Active	Active	Active	Active	Active	Active	Active
C=C(C)[C@@H]1CC[C@]2(C(=O)O)CC[C@]3(C)[C@H](CC[C@@H]4[C@@]5(C)CC[C@H](OC(=O)n6ccnc6)C(C)(C)[C@@H]5CC[C@]43C)[C@@H]12	5.2	5.1	6.2	Active	Active	Active	Active	Active	Active	Active	Active
C[C@@H](C=O)[C@@H]1CC[C@]2(COC(=O)n3ccnc3)CC[C@]3(C)[C@H](CC[C@@H]4[C@@]5(C)CC[C@H](O)C(C)(C)[C@@H]5CC[C@]43C)[C@@H]12	13.7	11.1	11.5	Active	Active	Active	Active	Active	Active	Active	Active
C=C(C)[C@@H]1CC[C@]2(C(=O)n3ccnc3)CC[C@]3(C)[C@H](CC[C@@H]4[C@@]5(C)C=CC(=O)C(C)(C)[C@@H]5CC[C@]43C)[C@@H]12	2.3	3	1.7								
C=C(C)[C@@H]1CC[C@]2(COC(=O)n3ccnc3)CC[C@]3(C)[C@H](CC[C@@H]4[C@@]5(C)CC[C@H](OC(C)=O)C(C)(C)[C@@H]5CC[C@]43C)[C@@H]12	> 30	> 30	> 30								
C=C(COC)[C@@H]1CC[C@]2(COC(=O)n3ccnc3)CC[C@]3(C)[C@H](CC[C@@H]4[C@@]5(C)CC[C@H](O)C(C)(C)[C@@H]5CC[C@]43C)[C@@H]12	12.2	9.8	8.3	Active	Active	Active	Active	Active	Active	Active	Active
C=C(C)[C@@H]1CC[C@]2(C(=O)n3ccnc3)CC[C@]3(C)[C@H](CC[C@@H]4[C@@]5(C)C=C(OC(=O)n6ccnc6)C(=O)C(C)(C)[C@@H]5CC[C@]43C)[C@@H]12	8.1	3.9	4								
C=C(C)[C@@H]1CC[C@]2(COC(C)=O)CC[C@]3(C)[C@H](CC[C@@H]4[C@@]5(C)CC[C@H](OC(=O)n6ccnc6)C(C)(C)[C@@H]5CC[C@]43C)[C@@H]12	> 30	> 30	> 30								
